Tested on: normal human dermal fibroblast (HDF) cells
Experiment: MTT cytotoxicity assay, normal HDF cells
Type: cell-based
Conditions: 48 h, read-out: In vitro antiproliferative effects (IC50) HDF
Outline: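 Cells came from the National Cell Bank of Iran and were grown in RPMI-1640 or DMEM with 10% FBS at 37 °C, 5% CO2 and 100% humidity. Test compounds in 0.1% DMSO (n = 3) were incubated 48 h, then MTT for 3 h, with formazan OD read at 570 nm. Controls were 0.1% DMSO (negative) and etoposide (positive). IC50 came from dose–response curves, mean ± SE of at least three independent experiments.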

Compound	IC50
COC(=O)c1c(-c2ccccc2)c2n(c1C(=O)OC)CCn1cccc1-2 [5a, Dimethyl-1-phenyl-5,6-dihydrodipyrrolo[1,2-a:2′,1′-c]pyrazine-2,3-dicarboxylate]	> 100 µM
COC(=O)c1c(-c2ccccc2O)c2n(c1C(=O)OC)CCn1cccc1-2 [5b, Dimethyl-1-(2-hydroxyphenyl)-5,6-dihydrodipyrrolo[1,2-a:2′,1′-c]pyrazine-2,3-dicarboxylate]	> 100 µM
COC(=O)c1c(-c2cccc(O)c2)c2n(c1C(=O)OC)CCn1cccc1-2 [5c, Dimethyl-1-(3-hydroxyphenyl)-5,6-dihydrodipyrrolo[1,2-a:2′,1′-c]pyrazine-2,3-dicarboxylate]	> 100 µM
COC(=O)c1c(-c2ccccc2C)c2n(c1C(=O)OC)CCn1cccc1-2 [5d, Dimethyl-1-(2-tolyl)-5,6-dihydrodipyrrolo[1,2-a:2′,1′-c]pyrazine-2,3-dicarboxylate]	> 100 µM
COC(=O)c1c(-c2cccc(C)c2)c2n(c1C(=O)OC)CCn1cccc1-2 [5e, Dimethyl-1-(3-tolyl)-5,6-dihydrodipyrrolo[1,2-a:2′,1′-c]pyrazine-2,3-dicarboxylate]	> 100 µM
COC(=O)c1c(-c2ccc(C)cc2)c2n(c1C(=O)OC)CCn1cccc1-2 [5f, Dimethyl-1-(4-tolyl)-5,6-dihydrodipyrrolo[1,2-a:2′,1′-c]pyrazine-2,3-dicarboxylate]	> 100 µM
COC(=O)c1c(-c2cccc(OC)c2)c2n(c1C(=O)OC)CCn1cccc1-2 [5g, Dimethyl-1-(3-methoxyphenyl)-5,6-dihydrodipyrrolo[1,2-a:2′,1′-c]pyrazine-2,3-dicarboxylate]	> 100 µM
COC(=O)c1c(-c2ccc(OC)cc2)c2n(c1C(=O)OC)CCn1cccc1-2 [5h, Dimethyl-1-(4-methoxyphenyl)-5,6-dihydrodipyrrolo[1,2-a:2′,1′-c]pyrazine-2,3-dicarboxylate]	> 100 µM
COC(=O)c1c(-c2ccccc2F)c2n(c1C(=O)OC)CCn1cccc1-2 [5i, Dimethyl-1-(2-fluorophenyl)-5,6-dihydrodipyrrolo[1,2-a:2′,1′-c]pyrazine-2,3-dicarboxylate]	> 100 µM
COC(=O)c1c(-c2ccc(F)cc2)c2n(c1C(=O)OC)CCn1cccc1-2 [5j, Dimethyl-1-(4-fluorophenyl)-5,6-dihydrodipyrrolo[1,2-a:2′,1′-c]pyrazine-2,3-dicarboxylate]	> 100 µM
COC(=O)c1c(-c2cccc(Cl)c2)c2n(c1C(=O)OC)CCn1cccc1-2 [5k, Dimethyl-1-(3-chlorophenyl)-5,6-dihydrodipyrrolo[1,2-a:2′,1′-c]pyrazine-2,3-dicarboxylate]	> 100 µM
COC(=O)c1c(-c2ccc(Cl)cc2)c2n(c1C(=O)OC)CCn1cccc1-2 [5l, Dimethyl-1-(4-chlorophenyl)-5,6-dihydrodipyrrolo[1,2-a:2′,1′-c]pyrazine-2,3-dicarboxylate]	> 100 µM
COC(=O)c1c(-c2cccc(Br)c2)c2n(c1C(=O)OC)CCn1cccc1-2 [5m, Dimethyl-1-(3-bromophenyl)-5,6-dihydrodipyrrolo[1,2-a:2′,1′-c]pyrazine-2,3-dicarboxylate]	> 100 µM
COC(=O)c1c(-c2ccc(Br)cc2)c2n(c1C(=O)OC)CCn1cccc1-2 [5n, Dimethyl-1-(4-bromophenyl)-5,6-dihydrodipyrrolo[1,2-a:2′,1′-c]pyrazine-2,3-dicarboxylate]	> 100 µM
COC(=O)c1c(-c2cccc([N+](=O)[O-])c2)c2n(c1C(=O)OC)CCn1cccc1-2 [5o, Dimethyl-1-(3-nitrophenyl)-5,6-dihydrodipyrrolo[1,2-a:2′,1′-c]pyrazine-2,3-dicarboxylate]	> 100 µM
COC(=O)c1c(-c2ccc([N+](=O)[O-])cc2)c2n(c1C(=O)OC)CCn1cccc1-2 [5p, Dimethyl-1-(4-nitrophenyl)-5,6-dihydrodipyrrolo[1,2-a:2′,1′-c]pyrazine-2,3-dicarboxylate]	> 100 µM
COC(=O)c1c(-c2ccc(O)c(OC)c2)c2n(c1C(=O)OC)CCn1cccc1-2 [5q, Dimethyl-1-(4-hydroxy-3-methoxyphenyl)-5,6-dihydrodipyrrolo[1,2-a:2′,1′-c]pyrazine-2,3-dicarboxylate]	> 100 µM
COC(=O)c1c(-c2ccc(Cl)cc2Cl)c2n(c1C(=O)OC)CCn1cccc1-2 [5r, Dimethyl-1-(2,4-dichlorophenyl)-5,6-dihydrodipyrrolo[1,2-a:2′,1′-c]pyrazine-2,3-dicarboxylate]	> 100 µM

Compound	IC50
COC(=O)c1c(-c2cc(OC)c(OC)c(OC)c2)c2n(c1C(=O)OC)CCn1cccc1-2 [5s, Dimethyl-1-(3,4,5-trimethoxyphenyl)-5,6-dihydrodipyrrolo[1,2-a:2′,1′-c]pyrazine-2,3-dicarboxylate]	> 100 µM
O=c1[nH]nc(O)c2c(-c3ccccc3)c3n(c12)CCn1cccc1-3 [7a, 11-Hydroxy-12-phenyl-5,6-dihydropyrrolo[2″,1″:3′,4′]pyrazino[1′,2′:1,5]pyrrolo[2,3-d] pyridazin-8(9H)-one]	> 100 µM
O=c1[nH]nc(O)c2c(-c3cccc(O)c3)c3n(c12)CCn1cccc1-3 [7b, 11-Hydroxy-12-(3-hydroxyphenyl)-5,6-dihydropyrrolo[2″,1″:3′,4′]pyrazino[1′,2′:1,5] pyrrolo[2,3-d]pyridazin-8(9H)-one]	> 100 µM
Cc1ccccc1-c1c2n(c3c(=O)[nH]nc(O)c13)CCn1cccc1-2 [7c, 11-Hydroxy-12-(o-tolyl)-5,6-dihydropyrrolo[2″,1″:3′,4′]pyrazino[1′,2′:1,5]pyrrolo[2,3-d] pyridazin-8(9H)-one]	> 100 µM
Cc1cccc(-c2c3n(c4c(=O)[nH]nc(O)c24)CCn2cccc2-3)c1 [7d, 11-Hydroxy-12-(m-tolyl)-5,6-dihydropyrrolo[2″,1″:3′,4′]pyrazino[1′,2′:1,5]pyrrolo[2,3-d] pyridazin-8(9H)-one]	> 100 µM
Cc1ccc(-c2c3n(c4c(=O)[nH]nc(O)c24)CCn2cccc2-3)cc1 [7e, 11-Hydroxy-12-(p-tolyl)-5,6-dihydropyrrolo[2″,1″:3′,4′]pyrazino[1′,2′:1,5]pyrrolo[2,3-d] pyridazin-8(9H)-one]	> 100 µM
COc1cccc(-c2c3n(c4c(=O)[nH]nc(O)c24)CCn2cccc2-3)c1 [7f, 11-Hydroxy-12-(3-methoxyphenyl)-5,6-dihydropyrrolo[2″,1″:3′,4′]pyrazino[1′,2′:1,5] pyrrolo[2,3-d]pyridazin-8(9H)-one]	> 100 µM
COc1ccc(-c2c3n(c4c(=O)[nH]nc(O)c24)CCn2cccc2-3)cc1 [7g, 11-Hydroxy-12-(4-methoxyphenyl)-5,6-dihydropyrrolo[2″,1″:3′,4′]pyrazino[1′,2′:1,5] pyrrolo[2,3-d]pyridazin-8(9H)-one]	> 100 µM
O=c1[nH]nc(O)c2c(-c3ccc(F)cc3)c3n(c12)CCn1cccc1-3 [7h, 12-(4-Fluorophenyl)-11-hydroxy-5,6-dihydropyrrolo[2″,1″:3′,4′]pyrazino[1′,2′:1,5] pyrrolo[2,3-d]pyridazin-8(9H)-one]	> 100 µM
O=c1[nH]nc(O)c2c(-c3cccc(Cl)c3)c3n(c12)CCn1cccc1-3 [7i, 12-(3-Chlorophenyl)-11-hydroxy-5,6-dihydropyrrolo[2″,1″:3′,4′]pyrazino[1′,2′:1,5]pyrrolo [2,3-d]pyridazin-8(9H)-one]	> 100 µM
O=c1[nH]nc(O)c2c(-c3ccc(Cl)cc3)c3n(c12)CCn1cccc1-3 [7j, 12-(4-Chlorophenyl)-11-hydroxy-5,6-dihydropyrrolo[2″,1″:3′,4′]pyrazino[1′,2′:1,5] pyrrolo[2,3-d]pyridazin-8(9H)-one]	> 100 µM
O=c1[nH]nc(O)c2c(-c3cccc(Br)c3)c3n(c12)CCn1cccc1-3 [7k, 12-(3-Bromophenyl)-11-hydroxy-5,6-dihydropyrrolo[2″,1″:3′,4′]pyrazino[1′,2′:1,5]pyrrolo [2,3-d]pyridazin-8(9H)-one]	> 100 µM
O=c1[nH]nc(O)c2c(-c3ccc(Br)cc3)c3n(c12)CCn1cccc1-3 [7l, 12-(4-Bromophenyl)-11-hydroxy-5,6-dihydropyrrolo[2″,1″:3′,4′]pyrazino[1′,2′:1,5] pyrrolo[2,3-d]pyridazin-8(9H)-one]	> 100 µM
O=c1[nH]nc(O)c2c(-c3ccc([N+](=O)[O-])cc3)c3n(c12)CCn1cccc1-3 [7n, 11-Hydroxy-12-(4-nitrophenyl)-5,6-dihydropyrrolo[2″,1″:3′,4′]pyrazino[1′,2′:1,5] pyrrolo[2,3-d]pyridazin-8(9H)-one]	> 100 µM
COc1cc(-c2c3n(c4c(=O)[nH]nc(O)c24)CCn2cccc2-3)ccc1O [7o, 11-Hydroxy-12-(4-hydroxy-3-methoxyphenyl)-5,6-dihydropyrrolo[2″,1″:3′,4′]pyrazino [1′,2′:1,5]pyrrolo[2,3-d]pyridazin-8(9H)-one]	> 100 µM
O=c1[nH]nc(O)c2c(-c3ccc(Cl)cc3Cl)c3n(c12)CCn1cccc1-3 [7p, 12-(2,4-Dichlorophenyl)-11-hydroxy-5,6-dihydropyrrolo[2″,1″:3′,4′]pyrazino [1′,2′:1,5]pyrrolo[2,3-d]pyridazin-8(9H)-one]	> 100 µM
COc1cc(-c2c3n(c4c(=O)[nH]nc(O)c24)CCn2cccc2-3)cc(OC)c1OC [7q, 11-Hydroxy-12-(3,4,5-trimethoxyphenyl)-5,6-dihydropyrrolo[2″,1″:3′,4′]pyrazino [1′,2′:1,5]pyrrolo[2,3-d]pyridazin-8(9H)-one]	> 100 µM
COc1cc([C@@H]2c3cc4c(cc3[C@@H](O[C@@H]3O[C@@H]5CO[C@@H](C)O[C@H]5[C@H](O)[C@H]3O)[C@H]3COC(=O)[C@H]23)OCO4)cc(OC)c1O [etoposide, reference compound]	> 100 µM
